Assay outcomes (PubChem)
Dynein cargo inh: blocks dynein driven cargo transport along microtubules; 220,000 tested, 0.47% active; z-score, hits read low; AID 1381; 3617.4 mouse cells, GR-EGFP nuclear translocation imaging; test concentration mostly 20 µM; stimulated with dexamethasone, 1 µM; hits give low values;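 active = plate z-score of nuclear minus cytoplasmic receptor signal below a set negative limit, without overly bright fluorescence or cell loss, cut at about -3.5 in these data, passing the limit was not always enough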;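 also: z-score of nuclear minus cytoplasmic ring GR-EGFP intensity difference per well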
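Buffer or medium: tet-free, stripped-serum medium; reagent: dexamethasone at 1.0 µM final, 30 min; incubation: 48 h induction, 1 h compound, 30 min dex at 37 °C; measured by: formaldehyde fixation, Hoechst nuclear stain, 10x automated fluorescence imaging; read-out: nuclear-to-cytoplasmic GR-EGFP distribution per well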
UPR XBP1 act: adaptive UPR (XBP1) activation; CHO-XBP1 luciferase reporter, IRE1-XBP1 UPR activation, luminescence; percent of tunicamycin response, DMSO as zero; activation, % at 20 µM; 330,000 tested, 0.33% active;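 active = versus positive control, 20 µM dose yields 30% or more activation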;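 also: 100% = tunicamycin at 10 µg/mL and 0% = DMSO only wells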
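Assay system: CHO-XBP1 luciferase reporter cells; Schedule: 6 h treatment, 37 °C; Detection: glow luminescence from Steady-Glo reagent; Benchmarks: high control tunicamycin 10 µg/mL final, low control DMSO vehicle only.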
L major viab: Leishmania major promastigote growth inhibition; 200,000 tested, 9% active; AID 1063; inhibition, % at 10 µM; Leishmania major promastigotes, resazurin fluorescence viability; in the data active = inhibition above about 50%;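 also: promastigotes grown with compound for 44 hours at 28 °C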
T cruzi inh: T. cruzi replication inhibition; T. cruzi beta-gal in NIH3T3, luminescence, 90 h; inhibition, % (no concentration beside the values); 300,000 tested, 1.4% active;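 active = mean inhibition across valid replicates above about 55%, limit read from the data; inconclusive = mean below that limit but half or more replicates reach it; inactive = mean below it, under half of replicates reach it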;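 also: signal also drops with host cell toxicity which is not excluded here; 0% = plate median of DMSO wells and 100% = zero luminescence signal; higher percent means less beta-gal luminescence so fewer parasites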
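Assay system: NIH/3T3 host cells with β-galactosidase reporter T. cruzi; input: 5,000 host fibroblasts per well; compound: single 50 nL compound addition per well in DMSO; timing: ≥90 h infection period, 3 h prior cell attachment; measured by: GalScreen β-gal luminescence, detergent lysis, 60 min; evaluation: percent inhibition of parasite-derived β-gal signal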
CHOP UPR activ: apoptotic UPR (CHOP) activation; CHO-CHOP luciferase reporter, luminescence; percent of tunicamycin response over DMSO baseline; 330,000 tested, 0.34% active; activation, % at 10 µM;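 active = at 10 µM dose, activation of 40% or more, normalized to positive control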;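 also: 100% = tunicamycin at 10 µg/mL and 0% = DMSO alone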
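Dosing – one dose, 10 µM in 0.5% DMSO · System – CHO-CHOP cells, stable luciferase reporter of PERK-eIF2a-CHOP signalling · Input – 500 cells/well · Control set – tunicamycin 10 µg/mL final as positive, DMSO-only wells as negative · Timing – 6 h compound treatment, 37 °C · Measure – % activation vs tunicamycin · Technique – luminescence read with Steady-Glo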
CHOP inhibitor: blocks CHOP induction under ER stress | CHO-K1 CHOP-promoter luciferase, tunicamycin-induced, 15-18 h | inhibition, % at 10 µM | 220,000 tested, 3.8% active | AID 2732;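 active = compounds that reduced the stress-induced luciferase reporter signal by more than about 70% of percent inhibition, limit read from the data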;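 also: 0% = tunicamycin plus vehicle and 100% = wells without tunicamycin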
Numbers without * were called inactive; ? = inconclusive; · = not tested or not shown. The entries come from a sample that favours hits as a whole.

SMILES | Dynein cargo inh | UPR XBP1 act | L major viab | T cruzi inh | CHOP UPR activ | CHOP inhibitor
CC(C)CN(CCNC(=O)CN1N=C(c2ccc(Cl)cc2)CCC1=O)CC(C)C | · | -4 | · | -16 | 1 | ·
CCCC(=O)O[C@H]1C[C@@H](C)N(C(=O)c2ccccc2)c2ccc(C)cc21 | 0.046 | -1 | 5 | -2 | 0 | 74*
N#Cc1c2ccc(O)cc2n2ccccc12 | 0.82 | -4 | 100* | 65* | 1 | 56
c1cc(N2CCCC2)ccc1C(c1nnnn1C1CCCCC1)N1CCOCC1 (stereo not drawn) | 0.019 | -2 | 88* | 20 | -1 | 4
CCn1c(C)cc(/C=C2\NC(=O)N(Cc3ccc(Cl)cc3)C2=O)c1C | 1.3 | -2 | -3 | 55* | 0 | 66
O=C(NCCCN1CCOCC1)c1ccc2ccccc2c1 | · | -1 | · | -1 | 0 | ·
Cc1cc(C(=O)CC#N)c(C)n1-c1ccc(OC(F)F)cc1 | -0.71 | 1 | -3 | 9 | -2 | 18
c1ccc(-c2nnc(N3CCN(c4ccccn4)CC3)c3ccccc23)cc1 | 0.0075 | 0 | 33 | 36 | 3 | 27
CN(C)CCCOC(=O)c1ccc(Cl)cc1Cl | -0.4 | 1 | 93* | 62* | -2 | 18
COc1ccc(/C=N\N=C2/SC(CC(=O)O)C(=O)N2c2ccc(O)cc2)cc1OC (stereo not drawn) | -0.28 | -1 | 56* | -15 | -4 | 17
CCOC(=O)C1=C(c2ccccc2)NC(SCC(=O)Nc2ccc(C)cc2)=C(C#N)C1c1ccco1 (stereo not drawn) | -0.61 | 0 | 3 | 65* | 4 | 94*
Cn1c(=S)n(C)c2ccccc21 | -0.8 | -2 | -4 | -12 | 1 | 33
Cc1ccc(/C=N/N2CCN(Cc3ccc(Cl)cc3)CC2)o1 | -0.69 | 0 | 52* | 13 | -1 | -2
CCN1C(=O)C(CC(=O)Nc2ccc(F)cc2)N(Cc2ccco2)C1=S (stereo not drawn) | 1.4 | 0 | 7 | 2 | -2 | 20
Cc1ccc(-c2cc(C(=O)N3CCCc4ccccc43)no2)cc1 | -0.91 | 5 | -2 | 5 | 4 | -23
CN1CCN(C(CNC(=O)C(=O)Nc2ccc3c(c2)OCCO3)c2ccc(F)cc2)CC1 (stereo not drawn) | · | -2 | · | 62* | 1 | ·
Cc1ccc(C2=CC(=O)C[C@H](c3ccc(Cl)cc3)C2)cc1 | · | 5 | · | · | 0 | ·
Cn1c2c(c3cc([N+](=O)[O-])ccc31)CCCC2 | · | 1 | · | -11 | 5 | ·
CN1C/C(=C/c2cccnc2)C(=O)/C(=C/c2cccnc2)C1 | -5.9* | · | 100* | · | · | 81*
CSc1nc(N)nc(SCC(=O)Nc2cccc(F)c2)c1C#N | -0.12 | · | 9 | 5 | · | 56
O[C@@H]1CN(Cc2ccc(-n3cccn3)cc2)CC[C@H]1N1CCN(c2ccccc2F)CC1 | · | -2 | · | 21 | 0 | ·
O=C(Nc1nc2ccc(F)cc2s1)c1cccc(S(=O)(=O)N2CCc3ccccc32)c1 | -0.77 | 0 | 5 | 15 | 3 | 27
CCOC(=O)Cc1csc(SCC(=O)N(CC(C)C)c2c(N)n(Cc3ccccc3)c(=O)[nH]c2=O)n1 | · | -3 | · | -13 | 2 | ·
COc1cc(C(=S)N2CCOCC2)cc(OC)c1OC(=O)c1ccc(F)cc1 | · | -5 | · | 8 | 32 | ·
Cc1ccc2nc(C)c(Cl)c(=O)n2c1 | -1.4 | 0 | -1 | -8 | -1 | -29
SMILES | Dynein cargo inh | UPR XBP1 act | L major viab | T cruzi inh | CHOP UPR activ | CHOP inhibitor
Cc1ccc(C)c(OCc2cc(C(=O)NC3CCOC(C)(C)C3)no2)c1 (stereo not drawn) | · | -5 | · | -9 | 4 | ·
Cn1cc(CN2CCCC(C(=O)c3cccs3)C2)c(-c2cccc(Cl)c2)n1 (stereo not drawn) | -0.63 | -1 | 63* | -4 | -1 | 20
COC(=O)c1ccccc1NC(=O)c1sc(=S)n(C)c1N | -0.37 | 0 | 6 | 4 | 1 | 82*
CNS(=O)(=O)c1cccc(C(=O)OCc2cc(=O)oc3c(C)c(O)ccc23)c1 | · | 6 | · | 3 | -2 | ·
O=C(Nc1ccc(-c2csc(Nc3ccccc3)n2)cc1)c1cccc(C(F)(F)F)c1 | 0.035 | 14 | · | 35 | 10 | 91*
Cc1ccc2cc3cc(C(=O)N(CC(=O)NC4CCCC4)c4cccc(C)c4C)sc3nc2c1 | 3.5 | -3 | 51* | 58* | 4 | 33
